For orientation: Ki means a dissociation constant, usually derived from enzyme kinetics or from competition with a known ligand. A high value points to a looser hold on the target. A word on the clearance: it is the rate of elimination divided by the concentration. As usually defined, the Cmax is the peak of the concentration-time curve. What is called half-life is the time in which the quantity being followed falls by half. Read a high half-life as slow decline. One may read the AUC as concentration integrated over time. High values mean more exposure, low ones less exposure. As a reminder, the bioavailability is dose-corrected exposure relative to a reference, in per cent.

The target of one data set is Dipeptidyl peptidase 8 (Homo sapiens, UniProt Q6V1X1). Description: Inhibition of DPP8.
Another data set addresses Dipeptidyl peptidase 9 (Homo sapiens, UniProt Q86TI2). Briefly: Inhibition of DPP9.
Data set [1] in a line: Plasma clearance in rat at 5 mg/kg, iv. Type of data set: ADME, organism-based. Set-up: dose 5 mg/kg, route intravenous. A digest of the protocol: (§1)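 Rats (n = 6) dosed at 5 mg/kg by iv and po routes. Plasma clearance and steady-state volume of distribution were taken from iv dosing. Cmax (maximal concentration) and terminal half-life were taken from oral dosing. AUC and oral bioavailability (F) are also reported.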

Data set [2] can be described thus: Volume of distribution at steady state in rat at 5 mg/kg, iv. It is filed as ADME, organism-based. Further details: dose 5 mg/kg, route intravenous. Conditions: in vivo, read-out: Vss. In outline:
as §1

The nature of data set [3]: Cmax in rat at 5 mg/kg, po. It is filed as ADME, organism-based. Further details: dose 5 mg/kg, route oral. The settings on record: in vivo. In outline: as §1
Data set [4] is described as follows: Half life in rat at 5 mg/kg, po. Set-up: dose 5 mg/kg, route oral. It is filed as ADME, organism-based. The settings on record: in vivo. In outline: as §1
The next data set relates to Rattus norvegicus. Description: AUC in rat at 5 mg/kg, po. Type of data set: ADME, organism-based, Plasma. Further details: dose 5 mg/kg, route oral. The settings on record: in vivo. In outline:
as §1

A short description of data set [5]: Oral bioavailability in rat at 5 mg/kg, po. It is filed as ADME, organism-based. Conditions: in vivo. In outline:
as §1

A value given as a limit tells only on which side of the number the result lay.

Sequence of Dipeptidyl peptidase 8 (Q6V1X1 whole entry): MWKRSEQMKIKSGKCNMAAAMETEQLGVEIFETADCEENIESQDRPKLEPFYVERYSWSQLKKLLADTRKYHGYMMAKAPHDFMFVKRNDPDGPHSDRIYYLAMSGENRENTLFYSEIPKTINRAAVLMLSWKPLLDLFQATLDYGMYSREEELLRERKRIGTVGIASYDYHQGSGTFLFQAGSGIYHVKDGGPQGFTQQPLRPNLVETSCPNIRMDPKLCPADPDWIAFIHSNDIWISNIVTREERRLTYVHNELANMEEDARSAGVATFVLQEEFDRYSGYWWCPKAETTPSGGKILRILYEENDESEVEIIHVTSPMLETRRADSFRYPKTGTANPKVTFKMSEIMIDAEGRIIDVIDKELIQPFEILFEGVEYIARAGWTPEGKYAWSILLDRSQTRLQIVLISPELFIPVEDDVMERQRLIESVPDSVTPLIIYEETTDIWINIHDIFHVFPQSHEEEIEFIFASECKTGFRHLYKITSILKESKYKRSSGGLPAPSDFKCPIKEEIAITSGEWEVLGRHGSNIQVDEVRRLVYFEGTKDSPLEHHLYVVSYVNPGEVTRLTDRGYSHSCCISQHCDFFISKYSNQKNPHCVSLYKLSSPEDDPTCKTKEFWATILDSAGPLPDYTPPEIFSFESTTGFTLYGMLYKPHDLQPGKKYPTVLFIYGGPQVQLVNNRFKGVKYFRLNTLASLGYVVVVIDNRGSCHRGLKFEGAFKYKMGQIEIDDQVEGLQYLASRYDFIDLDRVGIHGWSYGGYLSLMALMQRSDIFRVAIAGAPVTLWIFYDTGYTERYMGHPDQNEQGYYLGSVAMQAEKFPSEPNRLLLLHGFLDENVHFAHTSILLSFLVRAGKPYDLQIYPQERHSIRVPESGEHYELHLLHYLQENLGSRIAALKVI
Sequence of Dipeptidyl peptidase 9 (Q86TI2 whole entry): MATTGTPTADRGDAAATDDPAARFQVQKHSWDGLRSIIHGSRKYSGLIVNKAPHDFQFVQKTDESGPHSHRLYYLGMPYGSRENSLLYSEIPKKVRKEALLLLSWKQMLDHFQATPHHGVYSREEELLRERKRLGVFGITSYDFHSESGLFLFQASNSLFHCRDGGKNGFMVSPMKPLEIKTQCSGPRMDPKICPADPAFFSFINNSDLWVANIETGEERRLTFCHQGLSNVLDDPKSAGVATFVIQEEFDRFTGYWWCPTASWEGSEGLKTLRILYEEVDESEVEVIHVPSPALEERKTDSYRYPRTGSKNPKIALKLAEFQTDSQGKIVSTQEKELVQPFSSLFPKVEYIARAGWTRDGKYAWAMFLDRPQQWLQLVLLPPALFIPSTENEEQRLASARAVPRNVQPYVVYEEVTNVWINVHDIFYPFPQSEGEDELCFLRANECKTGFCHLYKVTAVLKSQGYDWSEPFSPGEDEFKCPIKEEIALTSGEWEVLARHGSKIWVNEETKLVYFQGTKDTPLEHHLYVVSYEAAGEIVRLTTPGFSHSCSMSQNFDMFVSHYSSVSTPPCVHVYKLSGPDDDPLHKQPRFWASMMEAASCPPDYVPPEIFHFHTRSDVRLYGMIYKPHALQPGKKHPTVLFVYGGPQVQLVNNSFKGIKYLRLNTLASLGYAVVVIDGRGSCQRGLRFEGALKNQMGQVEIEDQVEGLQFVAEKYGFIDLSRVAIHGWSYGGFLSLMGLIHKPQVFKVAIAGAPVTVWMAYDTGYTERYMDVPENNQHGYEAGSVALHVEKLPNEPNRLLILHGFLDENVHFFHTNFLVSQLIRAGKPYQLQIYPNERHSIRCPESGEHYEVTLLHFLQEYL

`N[C@H]1CN(c2cc(N3CC[C@@H](O)C3)ncn2)C(=O)C[C@@H]1c1cc(F)c(F)cc1F`: the inhibition constant Ki on Dipeptidyl peptidase 8 was greater than 30 µM.
For the compound `CS(=O)(=O)c1cccc(-c2cc(N3C[C@H](N)[C@@H](c4cc(F)c(F)cc4F)CC3=O)ncn2)c1`, the Ki at Dipeptidyl peptidase 8 and on Dipeptidyl peptidase 9 was greater than 30 µM throughout. Also, the clearance in data set [1] is 3.17 mL/min/kg. For the same compound, in data set [2], the Vd is 1.28 L/kg. For the same compound, in data set [3], the peak level (Cmax) was 2000 ng/mL. Moreover, the half-life in data set [4] was 7.8 h. This compound had an area under the curve (AUC) in the data set with Rattus norvegicus of 24400 ng·h/mL. In data set [5], this compound showed a bioavailability of 90.3%.
In the case of `Cl.N[C@H]1CN(CCc2ccc3c(c2)OCO3)C(=O)C[C@@H]1c1cc(F)c(F)cc1F`, the clearance in data set [1] was 36.3 mL/min/kg. For the same compound, the Vd in data set [2] turned out to be 1.04 L/kg. This compound displayed a Cmax in data set [3] of 192 ng/mL. In data set [4], the half-life was 0.42 h. The compound also came in with an AUC in the data set on Rattus norvegicus of 223 ng·h/mL. The compound also gave a bioavailability in data set [5] of 9%.
`CS(=O)(=O)c1cccc(CCN2C[C@H](N)[C@@H](c3cc(F)c(F)cc3F)CC2=O)c1`: the clearance in data set [1] was 30.2 mL/min/kg. The Vd in data set [2] amounted to 1.24 L/kg. This compound showed a peak concentration (Cmax) in data set [3] of 710 ng/mL. In addition, the half-life in data set [4] was 1.8 h. Further, the AUC with Rattus norvegicus is 771 ng·h/mL. The compound also displayed a bioavailability in data set [5] of 27.6%.

The values above are taken from ChEMBL document CHEMBL1143002, “Discovery and structure-activity relationships of piperidinone- and piperidine-constrained phenethylamines as novel, potent, and selective dipeptidyl peptidase IV inhibitors” (J Med Chem, 2007).
